Only some compounds are listed: those with a hit (about 3.2% of all), similar ones and a draw of the others.
rCAG RNA binder: binders of r(CAG) RNA repeats, primary screen, biochemical, fluorescence; r(CAG) RNA repeat, TO-PRO-1 dye displacement fluorescence; inhibition, % at 3 µM; actives 1.3% (n = 370,000); AID 651821, 2012;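 active = inhibition above the plate cutoff, the mean of all test compounds on that plate plus 3 SD, cut at about 35% in these data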;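 also: 0% = DMSO alone and 100% = 100 µM mitoxantrone as full dye displacement; higher means more dye released from RNA so lower well fluorescence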
HTRA1 inh: HTRA1 serine protease inhibitors, primary screen, biochemical, fluorescence polarization, HTS; inhibition, % at 5.96 µM; actives 0.5% (n = 340,000); Q92743; recombinant HTRA1, FP-rhodamine activity-based probe; in the data active = inhibition above about 36%;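 also: 0% = enzyme with DMSO and 100% = wells lacking enzyme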
DAGLB inh: DAGLB lipase inhibitors, primary screen, biochemical, fluorescence, HTS; Diacylglycerol lipase-beta (Homo sapiens), Q8NCG7; HEK293T DAGLB membrane lysate, EnzChek fluorogenic substrate; inhibition, % at 5.17 µM; actives 0.059% (n = 340,000); AID 504411, 2011; in the data active = inhibition above about 34%;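 also: 0% = enzyme with vehicle and 100% = wells lacking enzyme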
ABHD4 inh: ABHD4 inhibitors, primary screen, biochemical, fluorescence polarization, mouse. (Lyso)-N-acylphosphatidylethanolamine lipase (Mus musculus), Q8VD66. purified mABHD4, FP-Rh probe fluorescence polarization. inhibition, % at 8.92 µM. actives 0.54% (n = 370,000);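 active = inhibition exceeding the mean over every tested compound plus 3 SD, cut at about 30% in these data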;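 also: 0% = plate median of compound wells and 100% = S159A mutant with DMSO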
Target sequence (Q8VD66 whole entry, looked up): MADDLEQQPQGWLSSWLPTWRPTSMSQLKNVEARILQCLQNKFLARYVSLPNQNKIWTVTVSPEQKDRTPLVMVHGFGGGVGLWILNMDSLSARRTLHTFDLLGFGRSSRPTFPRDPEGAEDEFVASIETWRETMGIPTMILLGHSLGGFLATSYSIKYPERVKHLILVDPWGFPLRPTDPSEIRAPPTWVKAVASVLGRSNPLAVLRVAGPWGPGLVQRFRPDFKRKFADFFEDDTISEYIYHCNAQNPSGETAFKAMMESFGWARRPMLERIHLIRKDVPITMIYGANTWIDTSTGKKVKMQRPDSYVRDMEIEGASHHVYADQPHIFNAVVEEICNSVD
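Test system: mouse ABHD4 enzyme, wild type. Reagent: FP-Rh fluorescent activity-based probe, added after compound pre-incubation. Timing: pre-incubation 45 min, probe exposure 60 min, at 25 °C. Technique: FP readout, ex 525 nm / em 598 nm. Benchmarks: high control S159A mutant with DMSO, low control median of compound wells.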
LEDGF integ inh: blockers of LEDGF/p75-dependent integrase strand transfer – biochemical, TR-FRET, high throughput, primary screen; actives 0.64% (n = 370,000); AID 743269, 2014; inhibition, % at 3.7 µM; TR-FRET IN-LEDGF/p75 DNA integration, Eu/Cy5;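 active = inhibition above the screen-wide mean plus 3 SD, cut at about 13% in these data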;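 also: signal is the Cy5 over europium emission ratio at 671 and 618 nm; 0% = plate median of compound wells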
PRMT1 inh: PRMT1 methyltransferase inhibitors, primary screen, biochemical, fluorescence polarization; AID 652257, 2013; inhibition, % at 2.79 µM; recombinant PRMT1, activity-based probe fluorescence polarization; actives 1.3% (n = 370,000); Protein arginine N-methyltransferase 1 (Homo sapiens), Q99873;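 active = inhibition above about 21% made by adding two undisclosed values, limit read from the data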
IN multimer up: HIV-1 IN multimer formation enhancers, counter-screen for LEDGF/p75 integration inhibitor project, biochemical, TR-FRET; shares compounds with LEDGF integ inh; TR-FRET HIV-1 integrase multimerization; actives 17% (n = 2,000); activation, % at 7.7 µM; AID 1053131, 2014; in the data active = activation above about 8.9%
TR-FRET interf: TR-FRET optical interference artefacts, confirmation, artefact control for LEDGF/p75-dependent integration inhibitor project, biochemical, HIV-1 IN multimerization; shares compounds with LEDGF integ inh; TR-FRET optical interference counterscreen; inhibition, % at 7.7 µM; 2,000 tested, under 10 active;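 active = inhibition above the mean over all tested compounds plus 3 SD, which no compound reached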;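 also: 0% = integrase with antibodies and DMSO and 100% = antibodies without integrase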
LEDGF integ conf: inhibitors of HIV-1 IN-LEDGF/p75 DNA integration, confirmation, biochemical, TR-FRET; actives 36% (n = 2,000); shares compounds with LEDGF integ inh; TR-FRET LEDGF/p75-dependent HIV-1 integration; AID 1053136, 2014; inhibition, % at 3.7 µM; in the data active = inhibition above about 14%
Numbers without * were called inactive; . = not tested or not shown.

SMILES	rCAG RNA binder	HTRA1 inh	DAGLB inh	ABHD4 inh	LEDGF integ inh	PRMT1 inh	IN multimer up	TR-FRET interf	LEDGF integ conf
COc1ccc(NC(=O)CN(C)C(=O)c2ccc(NS(=O)(=O)c3ccc(C)c([N+](=O)[O-])c3)cc2)cc1	28	-1	2	5	-1	-5	.	.	.
COc1ccccc1-n1nnnc1SCC(=O)N1CCCC1=O	-2	6	-3	8	-2	1	.	.	.
CC(NS(=O)(=O)c1ccc(Cl)cc1)C(=O)NCc1ccco1 (configuration not stated)	11	4	-2	-4	18*	21	0	2	-11
Cc1nc2sc(C(c3ccco3)N3CCN(c4ccccc4F)CC3)c(O)n2n1 (configuration not stated)	-3	2	2	4	1	2	.	.	.
C[C@@H]1O[C@@H](Oc2c(-c3cc(O)c(O)c(O)c3)oc3cc(O)cc(O)c3c2=O)[C@H](O)[C@H](O)[C@H]1O	7	-16	3	10	55*	37*	53*	-189	63*
CCOc1ccc(/C=C2\CCCc3c2nc2ccccc2c3C(=O)O)cc1OC	.	14	-165	.	.	.	.	.	.
Cc1ncc([N+](=O)[O-])n1CCOC(=O)NC(NCc1cccnc1)C(Cl)(Cl)Cl (configuration not stated)	1	-2	-2	-1	3	-1	.	.	.
COc1ccc(C)cc1NC(=O)NNS(=O)(=O)c1ccc(NC(C)=O)cc1	0	3	-1	-3	4	0	.	.	.
O=[N+]([O-])c1ccccc1S(=O)(=O)NCc1ccco1	3	.	.	-1	1	-6	.	.	.
C[n+]1cccc2cccc([O-])c21	9	32	-2	17	15*	7	8	-29	54*
C=CCNC(=S)N/N=C(\C)c1ccc(OC)cc1	5	2	0	-2	16*	4	1	-4	-10
COC(=O)c1cc(S(=O)(=O)N2CCCC2)c(Cl)cc1Cl	3	6	-3	1	61*	-4	0	1	-8
CCc1ccc(O)c(-c2cc(C(=O)Nc3cccnc3)[nH]n2)c1	8	-21	-2	-22	15*	-5	-3	13	-1
c1coc(-c2ccnc3nc(-n4cccc4)nn23)c1	12	-4	-4	-4	17*	1	1	-5	8
O=C(O)c1cccc(-c2ccc(/C=c3/sc4nc5ccccc5n4c3=O)o2)c1	28	-5	-2	15	46*	24*	11*	-54	20*
CSCCC(NC(=O)COc1ccccc1)C(=O)N1CC(C)CC(C)C1 (configuration not stated)	-4	0	-1	-7	6	-3	.	.	.
Cc1ccc(O)c(-c2[nH]ncc2C(=O)c2ccc(Br)cc2)c1	7	-33	-4	-24	14*	8	-1	4	-5
CCc1nc2c(OCC3COc4ccccc4O3)cccn2c1N(C)C(=O)c1cccc(OC)c1 (configuration not stated)	3	.	.	0	20*	-1	1	-6	0
Cc1ccc(C)c(Nc2ccc(C(=O)NCCc3ccccc3)cn2)c1	-3	-3	-1	-13	37*	-2	1	-5	9
O=C(CCN1C(=O)c2ccccc2C1=O)Nc1cccc(S(=O)(=O)NC2=NCCC2)c1	-2	-5	2	-2	-4	4	.	.	.
CC(C)(C)c1ccc(C#C[C@@H]2C=C[C@@H](O)[C@@H](CO)O2)cc1	-1	.	.	-2	0	-1	.	.	.
Cc1ccc(CNC(=O)c2cc3c(=O)n4ccccc4nc3n(Cc3ccco3)c2=N)cc1	17	-44	13	3	16*	5	9.2*	-33	21*
O=C(Cc1cccs1)N(c1ccc(Cl)cc1)C1C=CS(=O)(=O)C1 (configuration not stated)	1	-1	6	-4	2	4	.	.	.
CCOc1ccc(C(=O)C[n+]2ccccc2C)cc1	1	2	0	-2	14*	2	0	1	-3
O=C(Nc1nc(-c2ccccc2)c(-c2ccccc2)o1)c1ccc(F)cc1	5	-5	-10	-26	26*	-2	0	0	18*
SMILES	rCAG RNA binder	HTRA1 inh	DAGLB inh	ABHD4 inh	LEDGF integ inh	PRMT1 inh	IN multimer up	TR-FRET interf	LEDGF integ conf
CCOC(=O)C(=O)Cc1cccnn1	9	1	3	13	22*	7	3	-13	50*
Cc1cc(NC(=O)CCCS(=O)(=O)c2nc(-c3cccs3)cc(C(F)(F)F)n2)no1	-2	-13	-3	0	19*	2	-1	5	2
Cc1ccccc1S(=O)(=O)N1C[C@H]2[C@H]3C(=O)N(C4CCCCC4)C(=O)[C@H]3CC(=O)[C@H]2[C@@H]1c1ccc(Cl)cc1	11	.	.	-15	3	-6	.	.	.
COc1ccc(OC)c(Nc2cc3ccccc3c(=O)[nH]2)c1	3	6	-5	29	17*	8	6	-20	65*
CCOC(=O)C1=C(C)N=c2s/c(=C\c3ccc(OC(C)=O)cc3)c(=O)n2C1/C=C/c1ccccc1 (configuration not stated)	5	4	-3	-5	3	0	.	.	.
COc1ccc(CCN(C)C(=O)CN2C(=O)c3ccccc3S2(=O)=O)cc1OC	1	3	-1	-11	3	-2	.	.	.
CCCCn1c(=O)[nH]c(=O)c2c1nc(-c1ccccc1OC(F)F)n2C	-3	-7	1	4	1	3	.	.	.
COc1cccc(NC(=O)Nc2ccc(C(C)(C)C)cc2)c1	3	-37	-4	-18	-1	0	.	.	.
O=C(COC(=O)C1=COCCO1)Nc1ccccc1	-6	3	-1	-11	0	2	.	.	.
COCc1cc(N2CCN(C(=O)OC(C)(C)C)C[C@@H]2C)ccc1N1CCS(=O)(=O)CC1	0	.	.	-4	1	-4	.	.	.
